# Laboratory results: the EternaBench riboswitch data
# Tested on: MS2 coat protein
# Experiment: apparent Kd, MS2 coat protein; higher = weaker binding; RNA-MaP array; FMN 200 µM where present
# Outline: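 Stalled E. coli RNA polymerase transcribed each design on Illumina sequencing-chip clusters. The clusters were titrated with SNAP-549-labelled MS2 coat protein, starting at 0.7 or 1.5 nM and doubling up to 3 µM, first without ligand and then with constant ligand, in 100 mM Tris-HCl pH 7.5, 80 mM KCl, 4 mM MgCl2, BSA, DTT, yeast tRNA and Tween-20. Green signal was normalised to red-channel RNA signal and to the control-cluster median Fmax. The apparent Kd is the median of filtered binding-curve fits made for each cluster.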
# [1] = designed as: OFF switch for flavin mononucleotide, no ligand
# [2] = ligand present: flavin mononucleotide, designed as: OFF switch for flavin mononucleotide
# [3] = designed as: ON switch for flavin mononucleotide, no ligand
# [4] = ligand present: flavin mononucleotide, designed as: ON switch for flavin mononucleotide
Sequence,apparent Kd [1],apparent Kd [2],apparent Kd [3],apparent Kd [4]
GUGGCACAUGAGGAUCACCCAUGUCAGGAUAUCGUGUGUUUUUUUUCGGCCGCGCGCGCGAGAAGGGACGUCUU,149 nM,120 nM,,
GAGUGACAUGAGGAUCACCCAUGUGAGGAUAUCGGACGGACCAAAUUAACAAUUUUUGCGAGAAGGCACAUCGG,59.5 nM,72.4 nM,,
CGUCUAUGCUAGAAGGCAUGAAACAUGAGGAUCACCCAUGUCAAAGACAUGAGGAUAUAGCAUAGACGAAAAGUGCGAAAGCAC,,,4.43 nM,3.26 nM
GCGUAUAAGGUGUAGCUAGACAUUCAAGAAGGGUGAAGAACAUGAGGAUCACCCAUGUAGUAGGUACAGGAUAUUGAUUUACGC,,,656 nM,372 nM
AAAAUCUAUAGAGGAUAUCCAUACACUGCAUACGGAGAAGGCUAACAAUCAUGAGGACAUGAGGAUCACCCAUGUUGUGACCAU,,,19.9 nM,13.6 nM
CCGACGUCAGGAUAUCUGAUGUCUAACUUCGGUUAGACAUCAGAGAAGGGACAUGAGGAUCACCCAUGUCGGAG,29 nM,52.8 nM,,
AUUUUGCGAGGAUAUACAUGAGGAUCACCCAUGUACGCUCAGCAGGGUGAAGGCUCUUGUAGAAGGCGUUCUGA,88.2 nM,45.8 nM,,
UGAAAUCAUGUAGGAUAUGCAUGGCGAAGCUACGCAGAAGGACAUGAGGAUCACCCAUGUUAUAGCUACCCAGCUCGGUGGCAA,39.6 nM,117 nM,,
GGACGUGUCGUUUACAUGAGGAUCACCCAUGUCGAUAGACAUGAGGAUAUGGAUCCGAAUCGGAUCCAGAAGGCAUGCACGUCC,,,260 nM,26.8 nM
GGGCCCGGUGUGAGGAUAUGCCCGGGUAAAUUUGGGCAGAAGGCACAUGAGGAUCACCCAUGUAAGCCGGGUUU,14.8 nM,12.9 nM,,
CCAGAUAUGUGAGGAUAUAUAGUGGAAUACACUAUAGAAGGUAUGUGAGAACAUGAGGAUCACCCAUGUCAUUGGAUAUCUGGA,,,33.5 nM,38.1 nM
AAUUCACAUGAGGAUCACCCAUGUCAGGAUAUGCUGACGCGGGUUUCGGUGCGUGUUGGCAGAAGGGACAGCUA,193 nM,204 nM,,
GAGCUGCAGACAGGAUAUGAGACCGCCACGGUCUCAGAAGGGUCAUGUUCUACAUGAGGAUCACCCAUGUCGGACAGCUCGAAG,,,140 nM,11.8 nM
ACAUGAGAGUUAGGAUAUCUUGUACCUACAUGUGACAUGAGGAUCACCCAUGUGGUAAGUAUGAGGGAGAAGGAACAGAUAUGU,,,43.9 nM,33.9 nM
UCAUAUUUACAAGGAUAUCAAUUGAAUAAACAUCGGACAUGAGGAUCACCCAUGUGAAAGUAUGGUGAGAAGGUGUAUUGUCGG,,,217 nM,154 nM
AUAUAUAGUGUGAGGAUAUGCUGGUCCUUGGAUCAGCAGAAGGCACAUGAGGAUCACCCAUGUAGUUUAUUUUG,17.5 nM,77 nM,,
GGCUAGUCAGGAUAUACGAACAUGUCAAAAGACGUGAAGGGACAUGAGGAUCACCCAUGUAGAAGGGACUAGCG,29.4 nM,141 nM,,
AGGAGGUUAGGAUAUGCUGCUCGUCACUUGCGUGAUGAGUAGCAGAAGGAACAUGAGGAUCACCCAUGUAAAGA,29.7 nM,35.1 nM,,
UACGGGUCAGGAUAUGCGAGAGAGUGGGAAAUAGGAAGGUAGCAGAAGGGACAUGAGGAUCACCCAUGUGAGGC,24.3 nM,29.5 nM,,
GAAGAUAUAGGAUAUACAUGAGGAUCACCCAUGUGAGUACGCAAGGCUAGAUCGCUUUGUAGAAGGAUAUACCG,38.5 nM,40.8 nM,,
UUACUUUUACAGAAGGUUUAAUAAUAUAUAAAAGAAGGAUAUGUAACAUGAGGAUCACCCAUGUUUCACCCACAUGAGGAUCAU,11.5 nM,9.79 nM,,
AGAUAGGACAGAGGAUAUACGUGCUAGAGAUACUAGCAAAAUUUCCUCACAUGAGGAUCACCCAUGUAGAAGGCUGUCCUAUCG,15.6 nM,436 nM,,
AGUGUGUGGCAGGAUAUGCUAUUAAUUGGUGAAGCAGAAGGGUCUACAUGAGGAUCACCCAUGUAAGCGGUUGA,39.7 nM,190 nM,,
UCAUUUAUUACAGGAUAUAUUAGUAUACAGUUGUUUGGUUAUUACAUAUUAAUAGAAGGGUAGAACAUGAGGAUCACCCAUGUA,,,234 nM,119 nM

Sequence,apparent Kd [1],apparent Kd [2],apparent Kd [3],apparent Kd [4]
AAGCCUAAUGAGAAGGUGUGUAUAAAUUAUAUACAAGGAUAUCGGUCGAGCGUGUUGACAUGAGGAUCACCCAUGUUGAGGCUU,,,10.3 nM,6.22 nM
UUUAUACAUGAGGAUCACCCAUGUUAGGAUAUGGCUUUAAUGCCGCCGUCAUUAUCCGCCAGAAGGGACGUGUC,32.2 nM,30.4 nM,,
ACCCGACAUGAGGAUCACCCAUGUAAACAAUCAUGAGGAUAUCCGGAGCAAGUGCUCCAGGGAGAAGGCAUAAAAG,,,76.3 nM,42.2 nM
ACACGGUAUGUAGGAUAUGCAUAGCAUUGCUAUGCAGAAGGACAUGAGGAUCACCCAUGUAUGUAUUCCAUACUAAUCCCGUGA,5.78 nM,5.88 nM,,
AAUUUACAUGAGGAUCACCCAUGUGAGGAUAUACACACAUGCUUGUUAUUGCGUGUGUGUAGAAGGCGCGUGAU,97.3 nM,153 nM,,
GCCAUCGCAUGAGGAUAUGGCACCGUUUCGGUGCCAGAAGGCAUGUCAUAAGACAUGAGGAUCACCCAUGUGGUUAAGAUGGCA,,,865 nM,50.9 nM
UAUGUUGUUGUGAGGAUAUACUUAGUUUGACCGUAGUAGAAGGCACAUGAGGAUCACCCAUGUAGAUGCUUGGU,5.75 nM,10.8 nM,,
UGUGUUAUUGGAGGAUAUCGAUAUCAAACAUGAGGAUCACCCAUGUUGAGGAUCACACAUGUCCAUGAGAAGGCCGACGUAGUG,,,10.5 nM,10.5 nM
GCCGAUUAAGUGAGGAUAUACCUAUGGAUACAUAGGUAGAAGGUACAUGAGGAUCACCCAUGUUCCUCAUCGGC,10 nM,12.2 nM,,
GUAGGGUCAGGAUAUACGGGCGGGAGGAUGUAGUGGAGUUGGUAGAAGGGACAUGAGGAUCACCCAUGUGAGAA,30.7 nM,27.8 nM,,
UUACACUUGAGGGUCUCCCUUGACAUGAGGAUCACCCAUGUGCAGGAUAUACGUGUGAUGGUAUAGUAGAAGGGCACUCUAUGU,23 nM,29.7 nM,,
UAAAAGACUAGCAAAUAAGUUCCACAUGAGGAUCACCCAUGUCAGGAUAUGAGCAGCAAAGCUGCUCAGAAGGGAUAGCUAGUC,6.45 nM,6.39 nM,,
AAAACAUGAGGAUCACCCAUGUAAAGAUCGGUUAAUAGAGGUGAGGAUAUACGAACUUAAAGGUGGUAGAAGGCACUGGGUACA,,,71.6 nM,53.3 nM
GGUGCGUAUGUGAGGAUAUGCUGGUCCUUGGGUCGGCAGAAGGCACAUGAGGAUCACCCAUGUGGUGUCGUUCC,86.2 nM,86.5 nM,,
UAAACAUGAGGAUCACCCAUGUAAAGAUCGGUAGUAGAGAGUGAGGAUAUACUAAAUUUAAUGGAGUAGAAGGCACUGGGUUCU,,,44.8 nM,30.9 nM
GUGUACAGAGGAUAUACAUAAGCAUGGAAACAUGCAUCUUCACAUGAGGAUCACCCAUGUAGAAGGCUGUACAC,18.1 nM,75.6 nM,,
UUGAUUAUACAAGGAUAUCAAUUGUAAUUGAGACUUACAUGAGGAUCACCCAUGUUAAUAUUUUUUGAGAAGGUGUAUUUUCAG,,,27.2 nM,25.4 nM
AGCUAGUGAGGAUAUACGAACAUGUCAAAAGACGUGAAGGGACAUGAGGAUCACCCAUGUAGAAGGCACUAGCA,41.1 nM,139 nM,,
UGUAUGGACAGAGGAUAUACCGAUAGGAUCUACUAUCGAACAAUCCUCACAUGAGGAUCACCCAUGUAGAAGGCUGUCCAUACU,24.1 nM,283 nM,,
AAAUGCCUGUCGAUGCUCGACAUGAGGAUCACCCAUGUAUGGCAGGAUAUGCAGAACUGACUCGUGCAGAAGGGCUAUACCUAA,8.06 nM,24.7 nM,,
CUCUUGGCAGGAUAUGCUCUUUUAGACAUGAGGAUCACCCAUGUGCUCAUUCCUUCUUUUGCAGAAGGGCCUUAAC,73 nM,54.7 nM,,
GAGGAACAUGAGGAUCACCCAUGUGAGGAUAUGCAUAGUGAGGUAGUAGACGUUGAAUGCAGAAGGUACACUGA,47.6 nM,34.3 nM,,
AGGAAACAUGAGGAUCACCCAUGUAAAAGGUGGUUAGGAUAUGCGAUAAUAAAAAUAAUAGCAGAAGGGACAAGAA,,,511 nM,432 nM
GGAUCGUAUGUCAGGAUAUGCCACUGGAUACAGUGGUAGAAGGGACAUGAGGAUCACCCAUGUCCUACCGAUCC,12.5 nM,14.4 nM,,
